TRPC6 inh – mouse TRPC6 channel inhibition. Q61143. HEK293-TRPC6, membrane potential dye, ACh-evoked depolarization; active compounds read low. B-score at 10 µM. actives 1.1% (n = 310,000). AID 2553;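 active = B-score under library mean minus 3 SD, initial fluorescence not abnormally high, positive integrated signal ratio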;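 note: B-score derived from integrated fluorescence ratio over the kinetic read; more negative B-score means stronger inhibition of depolarization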
TRPC4 block – inhibitors of mouse TRPC4 channel; Q9QUQ5; HEK293 TRPC4beta/mu-opioid, DAMGO-evoked Fluo4 calcium flux; active compounds read low; B-score at 10 µM; actives 0.39% (n = 300,000); AID 2247;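 active = B-score over 3 SD under the library average, no early fluorescence shift, positive overall ratio signal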
Target sequence (Q9QUQ5 whole entry, looked up): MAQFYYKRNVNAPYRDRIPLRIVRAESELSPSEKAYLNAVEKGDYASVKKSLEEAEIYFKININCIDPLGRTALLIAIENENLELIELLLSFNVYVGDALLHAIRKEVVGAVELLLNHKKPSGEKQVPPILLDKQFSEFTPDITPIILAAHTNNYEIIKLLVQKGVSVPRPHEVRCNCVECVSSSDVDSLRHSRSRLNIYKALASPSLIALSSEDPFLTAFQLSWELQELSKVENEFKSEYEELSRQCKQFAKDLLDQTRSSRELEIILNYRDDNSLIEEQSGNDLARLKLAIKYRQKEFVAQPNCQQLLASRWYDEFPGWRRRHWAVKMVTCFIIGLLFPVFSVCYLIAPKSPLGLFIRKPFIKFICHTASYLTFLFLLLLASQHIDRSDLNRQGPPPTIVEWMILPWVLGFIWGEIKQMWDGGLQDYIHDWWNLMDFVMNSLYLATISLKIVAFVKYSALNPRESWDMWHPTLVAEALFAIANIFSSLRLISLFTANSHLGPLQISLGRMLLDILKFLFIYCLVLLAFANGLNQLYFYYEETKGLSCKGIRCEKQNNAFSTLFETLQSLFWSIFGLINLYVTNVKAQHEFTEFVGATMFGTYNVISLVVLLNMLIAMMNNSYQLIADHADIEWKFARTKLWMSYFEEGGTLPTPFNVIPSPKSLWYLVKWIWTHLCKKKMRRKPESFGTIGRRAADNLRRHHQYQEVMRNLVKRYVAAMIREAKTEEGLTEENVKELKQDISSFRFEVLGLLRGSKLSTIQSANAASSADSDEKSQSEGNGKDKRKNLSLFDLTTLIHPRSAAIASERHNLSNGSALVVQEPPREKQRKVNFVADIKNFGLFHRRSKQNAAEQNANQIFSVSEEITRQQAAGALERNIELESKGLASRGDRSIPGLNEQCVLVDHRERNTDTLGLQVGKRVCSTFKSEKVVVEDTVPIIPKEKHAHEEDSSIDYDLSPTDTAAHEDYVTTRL
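Assay system: Stable TRPC4beta/mu-opioid receptor HEK293 cells | Reagent: DAMGO in two steps, submaximal then maximal | Compound dosing: Single concentration per test compound | Signal: Fluo4 Ca2+ flux fluorescence | Evaluation: Per-well B score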
TRPC4 act – opens the mouse TRPC4 cation channel; HEK293 TRPC4beta/mu-opioid, Fluo4 calcium fluorescence; active compounds read high; B-score at 10 µM; actives 0.49% (n = 310,000); AID 2237;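 active = B-score above 5 SD of library B-scores, and initial fluorescence ratio not above library mean plus 5 SD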;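 note: positive B-score marks a calcium rise read as TRPC4 activation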
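Assay system: HEK293 stable line with TRPC4beta plus mu-opioid receptor. Times: dye 45 min RT, read 110 s. Measured by: kinetic Fluo4 calcium fluorescence. Measure: B score of integrated ratio. Controls: assay buffer as low control, maximal DAMGO as high control.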
TRPC4 potent – TRPC4 (mouse) allosteric potentiation; Q9QUQ5; HEK293 TRPC4beta/mu-opioid, DAMGO EC20, Fluo-4 Ca2+ flux; active compounds read high; B-score at 10 µM; actives 0.42% (n = 310,000);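 active = B-score of calcium response area above 5 SD of library B-scores, with initial fluorescence ratio within 5 SD of library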;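 note: B-score of integrated fluorescence ratio over time as area under calcium response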
TRPC6 act – mouse TRPC6 channel activation; Q61143; HEK293-TRPC6 membrane potential dye fluorescence; active compounds read high; B-score at 10 µM; actives 0.13% (n = 310,000); AID 2550;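 active = B-score of the integrated fluorescence ratio above library mean plus 3 SD, and starting fluorescence ratio within library mean plus 5 SD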;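 note: higher score means more depolarization so channel activation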
TRPC4 sel inh 2 – mouse TRPC4 off-target activity of TRPC6 inhibitors, second screen; shares compounds with TRPC6 inh; HEK293 TRPC4/MOR, membrane potential dye fluorescence; channel activated by saturating DAMGO dose; inhibition, % at 10 µM; actives 42% (n = 920); AID 2776;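 active = compounds whose fluorescence signal differed from control wells by over 3 SD, either direction, in both duplicate plates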
TRPC4 spec – tests whether TRPC6 inhibitors also affect mouse TRPC4; AID 2777; actives 61% (n = 920); HEK293 TRPC4/mu-opioid, membrane potential fluorescence; activity change, negative = inhibition, % at 10 µM; shares compounds with TRPC6 inh;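 active = rise or fall in signal beyond 3 SD of buffer-only wells in both replicate plates, either sign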;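 note: integrated kinetic ratio of fluorescence range over baseline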
HEK293 MPD ctr 2-1 – second check of TRPC6 inhibitor effects in parental HEK293 cells; shares compounds with TRPC6 inh; parental HEK293 membrane potential dye fluorescence; maximal acetylcholine challenge after compound addition; signal change vs control, % at 10 µM; actives 31% (n = 920); AID 2779;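 active = membrane potential signal moving either way by over 3 SD of the maximum-effect control, in both duplicate plates, meaning non-specific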
HEK293 MPD ctr-1 – parental HEK293 nonspecific activity of TRPC6 inhibitors | shares compounds with TRPC6 inh | parental HEK293 membrane potential dye fluorescence | membrane potential signal change, % at 10 µM | actives 60% (n = 920) | AID 2780;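 active = membrane potential signal shifting up or down by more than 3 SD of buffer-only wells, on both duplicate plates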
HEK293 MPD ctr-2 – parental HEK293 nonspecific activity of TRPC6 modulators. membrane potential signal change, % at 10 µM. AID 488924. membrane potential dye fluorescence. shares compounds with TRPC6 inh. actives 51% (n = 2,400);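 active = membrane potential signal moves up or down beyond 5 SD from buffer-only wells, on both duplicate plates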
HEK293 MPD ctr 2-2 – parental HEK293 nonspecific activity of TRPC6 modulators, second screen; shares compounds with TRPC6 inh; membrane potential dye fluorescence; after compound, maximal acetylcholine stimulation; inhibition, % at 10 µM; actives 14% (n = 2,400);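 active = membrane potential signal drops by more than 5 SD from the mean control signal, in both duplicate plates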;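 note: plate controls were acetylcholine ECmax control wells for no effect and buffer only wells for full effect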
TRPC4/MOR mod – mouse TRPC4 off-target activity of TRPC6 modulators. shares compounds with TRPC6 inh. HEK293 TRPC4/mu-opioid, membrane potential fluorescence. percent change from control (negative = decrease, positive = increase), % at 10 µM. actives 69% (n = 2,400). AID 488927;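 active = membrane potential signal moved up or down beyond 5 SD of buffer control wells, in both duplicate plates, actives on both sides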;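 note: plate controls were assay buffer wells for no effect and DAMGO maximal-effect wells for full effect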
TRPC4/MOR inh 2 – second selectivity test of TRPC6 modulators against mouse TRPC4. shares compounds with TRPC6 inh. HEK293 TRPC4/mu-opioid, membrane potential dye fluorescence; stimulated with maximal-effect DAMGO. inhibition, % at 10 µM. actives 55% (n = 2,400). AID 488928;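 active = drop in membrane potential signal beyond 5 SD of the control wells in both duplicate plates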;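 note: TRPC4 counter screen for TRPC6 hits run under conditions tuned for TRPC6 not TRPC4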
TRPC6 block conf – mouse TRPC6 inhibitor confirmation; HEK293-TRPC6, membrane potential dye, ACh-evoked depolarization; inhibition, % at 10 µM; shares compounds with TRPC6 inh; actives 43% (n = 3,300);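 active = fluorescence ratio falls more than 5 SD below the full-stimulation control mean, in both duplicate runs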;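 note: integrated fluorescence ratio of peak minus minimum over baseline after agonist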
TRPC6 act confirm – mouse TRPC6 activator confirmation. shares compounds with TRPC6 inh. HEK293-TRPC6 membrane potential dye fluorescence, FDSS. activation, % at 10 µM. actives 11% (n = 2,800). AID 488961;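 active = ratio signal rise beyond 5 SD above unstimulated control wells' mean, seen in both duplicate runs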;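 note: plate controls were buffer EC0 wells for no effect and acetylcholine ECmax response for full effect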
Active calls of the source: *. Only some compounds are listed: those with a hit (about 2.3% of all), similar ones and a draw of the others.

Results for COc1ccc(CNC(=O)CS(=O)(=O)Cc2nc(-c3cccc(OC)c3)oc2C)cc1 ?
TRPC6 inh: inactive; TRPC4 block: inactive; TRPC4 act: inactive; TRPC4 potent: inactive; TRPC6 act: inactive

What do the screens show for `CN(C)c1cc(NC(=O)CN2CCCC2)c2ccccc2n1`?
TRPC6 inh: -7.2*; TRPC4 block: inactive; TRPC4 act: inactive; TRPC4 potent: inactive; TRPC6 act: inactive; TRPC4 sel inh 2: 66%*; TRPC4 spec: -19%*; HEK293 MPD ctr 2-1: inactive; HEK293 MPD ctr-1: -324%*; TRPC6 block conf: inactive; TRPC6 act confirm: inactive

How did COc1ccc(S(=O)(=O)Nc2ccccc2-c2nnn(CC(=O)Nc3ccccc3OC)n2)cc1 do in these assays?
TRPC6 inh: -5.3*; TRPC4 block: inactive; TRPC4 act: inactive; TRPC4 potent: inactive; TRPC6 act: inactive; HEK293 MPD ctr-2: inactive; HEK293 MPD ctr 2-2: inactive; TRPC4/MOR mod: inactive; TRPC4/MOR inh 2: inactive; TRPC6 block conf: inactive; TRPC6 act confirm: inactive

What do the screens show for `Clc1ccc2c(N3CCCC3)ccnc2c1`?
TRPC6 inh: -9*; TRPC4 block: -6*; TRPC4 act: inactive; TRPC4 potent: inactive; TRPC6 act: inactive; TRPC4 sel inh 2: 76%*; TRPC4 spec: -25%*; HEK293 MPD ctr 2-1: 37%*; HEK293 MPD ctr-1: -478%*; TRPC6 block conf: 64%*; TRPC6 act confirm: inactive

What do the screens show for `CC(=O)Nc1ccc2c(c1)ncn2-c1ccc(C)cc1`?
TRPC6 inh: -5.5*; TRPC4 block: inactive; TRPC4 act: inactive; TRPC4 potent: inactive; TRPC6 act: inactive; HEK293 MPD ctr-2: inactive; HEK293 MPD ctr 2-2: inactive; TRPC4/MOR mod: inactive; TRPC4/MOR inh 2: inactive; TRPC6 block conf: inactive; TRPC6 act confirm: inactive

Results for Cc1cc(C(=O)NCC(=O)Nc2c(C)cccc2C)c(C)o1 ?
TRPC6 inh: inactive; TRPC4 block: inactive; TRPC4 act: inactive; TRPC4 potent: inactive; TRPC6 act: inactive

What do the screens show for `CC1=NN(C(N)=S)C(=O)C1N=Nc1cccc([N+](=O)[O-])c1` (centres undefined)?
TRPC6 inh: -5.3*; TRPC4 block: inactive; TRPC4 act: inactive; TRPC4 potent: inactive; TRPC6 act: inactive; HEK293 MPD ctr-2: inactive; HEK293 MPD ctr 2-2: inactive; TRPC4/MOR mod: inactive; TRPC4/MOR inh 2: inactive; TRPC6 block conf: inactive; TRPC6 act confirm: inactive

What do the screens show for `Clc1ccc(-c2cn(-c3ccccc3)c3[n+]2CCS3)cc1`?
TRPC6 inh: -7.4*; TRPC4 block: inactive; TRPC4 act: inactive; TRPC4 potent: inactive; TRPC6 act: inactive; HEK293 MPD ctr-2: -96%*; HEK293 MPD ctr 2-2: 58%*; TRPC4/MOR mod: -16%*; TRPC4/MOR inh 2: inactive; TRPC6 block conf: 48%*; TRPC6 act confirm: inactive

Results for Cc1nn(C)c(C)c1S(=O)(=O)N(CC(=O)NCCCN1CC(C)CC(C)C1)c1ccc(C(C)C)cc1 (centres undefined) ?
TRPC6 inh: inactive; TRPC4 block: inactive; TRPC4 act: inactive; TRPC4 potent: inactive; TRPC6 act: inactive

What do the screens show for `Cn1c(N2CCN(C(c3ccccc3)c3ccccc3)CC2)nc2c1c(=O)[nH]c(=O)n2C`?
TRPC6 inh: inactive; TRPC4 block: inactive; TRPC4 act: inactive; TRPC4 potent: inactive; TRPC6 act: inactive

How did COc1cc(OC)cc(C(=O)N[C@H](C(=O)OCC(=O)NC(=O)c2cccn2C)C(C)C)c1 do in these assays?
TRPC6 inh: inactive; TRPC4 block: inactive; TRPC4 act: inactive; TRPC4 potent: inactive; TRPC6 act: inactive

What do the screens show for `COc1ccccc1C(C)NC(=O)c1cc(=O)[nH]c2ccccc12` (centres undefined)?
TRPC6 inh: inactive; TRPC4 block: inactive; TRPC4 act: inactive; TRPC4 potent: inactive; TRPC6 act: inactive

What do the screens show for `CCOC(=O)CCCCCN1C(=O)c2cccc3cccc(c23)C1=O`?
TRPC6 inh: inactive; TRPC4 block: inactive; TRPC4 act: inactive; TRPC4 potent: inactive; TRPC6 act: inactive

Results for CN1CCCN=C1COC(=O)C(O)(c1ccccc1)C1CCCCC1 (centres undefined) ?
TRPC6 inh: -7*; TRPC4 block: inactive; TRPC4 act: inactive; TRPC4 potent: inactive; TRPC6 act: inactive; TRPC4 sel inh 2: inactive; TRPC4 spec: 0.2%*; HEK293 MPD ctr 2-1: 36%*; HEK293 MPD ctr-1: inactive; TRPC6 block conf: 91%*; TRPC6 act confirm: inactive

How did Nc1ccc2oc3ccccc3c2c1 do in these assays?
TRPC6 inh: inactive; TRPC4 block: inactive; TRPC4 act: inactive; TRPC4 potent: inactive; TRPC6 act: inactive

How did CCC(C)NC(=O)c1ccccc1-c1nc2ccccc2[nH]1 (centres undefined) do in these assays?
TRPC6 inh: inactive; TRPC4 block: inactive; TRPC4 act: inactive; TRPC4 potent: inactive; TRPC6 act: inactive
